From ChEMBL document CHEMBL4834402, “Discovery of TAK-981, a First-in-Class Inhibitor of SUMO-Activating Enzyme for the Treatment of Cancer” (J Med Chem, 2021)

Columns and labels:
NEDD8 activating enzyme [1] = target: T1, NEDD8 activating enzyme (Homo sapiens, UniProt Q8TBC4); test: Inhibition of recombinant NAE (unknown origin) in presence of ATP at Km concentration by HTRF assay; type: protein-complex assay
T1 sequence (Q8TBC4 whole entry): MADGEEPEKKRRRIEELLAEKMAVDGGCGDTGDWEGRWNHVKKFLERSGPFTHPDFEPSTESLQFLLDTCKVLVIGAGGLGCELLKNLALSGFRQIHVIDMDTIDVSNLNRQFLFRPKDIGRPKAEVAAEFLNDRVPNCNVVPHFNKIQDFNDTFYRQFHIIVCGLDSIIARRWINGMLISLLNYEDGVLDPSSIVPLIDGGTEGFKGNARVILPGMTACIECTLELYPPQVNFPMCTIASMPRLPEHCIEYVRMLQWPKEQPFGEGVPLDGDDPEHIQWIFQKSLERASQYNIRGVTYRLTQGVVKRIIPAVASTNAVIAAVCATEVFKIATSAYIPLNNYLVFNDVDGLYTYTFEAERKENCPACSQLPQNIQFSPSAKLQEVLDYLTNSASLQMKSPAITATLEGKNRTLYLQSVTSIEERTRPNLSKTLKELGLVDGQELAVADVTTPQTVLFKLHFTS
T1 sequence (Q13564 whole entry): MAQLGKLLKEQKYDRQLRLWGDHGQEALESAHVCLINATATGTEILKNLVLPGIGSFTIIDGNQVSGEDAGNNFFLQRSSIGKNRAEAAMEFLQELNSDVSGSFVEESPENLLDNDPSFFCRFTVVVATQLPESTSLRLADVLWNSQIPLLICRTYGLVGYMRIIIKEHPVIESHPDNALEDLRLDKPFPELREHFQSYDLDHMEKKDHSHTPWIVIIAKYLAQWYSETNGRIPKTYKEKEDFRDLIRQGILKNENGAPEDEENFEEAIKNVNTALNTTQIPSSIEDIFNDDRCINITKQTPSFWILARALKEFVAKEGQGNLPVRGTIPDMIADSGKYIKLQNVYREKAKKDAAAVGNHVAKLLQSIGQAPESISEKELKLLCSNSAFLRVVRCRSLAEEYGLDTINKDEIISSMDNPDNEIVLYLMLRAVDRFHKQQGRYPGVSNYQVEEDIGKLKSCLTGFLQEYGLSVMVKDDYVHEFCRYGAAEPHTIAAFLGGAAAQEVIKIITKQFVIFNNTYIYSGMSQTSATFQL

SUMO-activating enzyme [2] = target: T2, SUMO-activating enzyme (Homo sapiens, UniProt Q9UBT2); test: Inhibition of SAE in human HCT116 cells assessed as redistribution of SUMO2/3 proteins from nucleus to cytosol preincubated for 2 hrs followed by compound washout and measured after 8 hrs by immunofluorescence assay; type: cell-based, HCT-116
Method in brief: (§1)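 Washout format of the SUMO2/3 immunofluorescence assay in HCT116 cells. Cells were exposed to a range of concentrations for 2 h, then washed free of compound.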

SUMO-activating enzyme [3] = target: T2, SUMO-activating enzyme; test: Inhibition of recombinant SAE (unknown origin) assessed as reduction in transfer of SUMO1 to UBC9 using SUMO1 as a substrate in presence of ATP at Km concentration by HTRF assay; type: protein-complex assay
Method in brief: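 HTRF transthiolation assay measuring transfer of SUMO1 to UBC9, the E2 for SAE.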

[4] = Inhibition of recombinant UAE (unknown origin) in presence of ATP at Km concentration by HTRF assay; set-up: species or system Homo sapiens
SUMO-activating enzyme [5] = target: T2, SUMO-activating enzyme; test: Inhibition of SAE in human HCT116 cells assessed as reduction in redistribution of SUMO2/3 proteins from nucleus to cytosol incubated for 4 hrs by immunofluorescence assay; type: cell-based, HCT-116
Method in brief: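 HCT-116 cells exposed to compound across a concentration range for 4 h, then stained with anti-SUMO2/3 monoclonal antibody. Automated imaging scored the nuclear (inner) to cytoplasmic (outer) SUMO2/3 ratio. IC50 taken from the dose response.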

SUMO-activating enzyme [6] = target: T2, SUMO-activating enzyme; test: Inhibition of SAE in human HCT116 cells assessed as redistribution of SUMO2/3 proteins from nucleus to cytosol preincubated for 2 hrs followed by compound washout and measured immediately by immunofluorescence assay; type: cell-based, HCT-116; method in brief: as §1
NEDD8 activating enzyme [7] = target: T1, NEDD8 activating enzyme; test: Inhibition of NAE in human HCT116 cells assessed as reduction in conjugation of Nedd8 […] by Western blot analysis; type: cell-based, HCT-116
Method in brief: (§2)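 HCT116 cells, quantitative Western blot of E2–UBL conjugates. Read-outs were SUMO–UBC9 for SAE, ubiquitin–[…] for UAE and Nedd-8–[…] for NAE.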

NEDD8 activating enzyme [8] = target: T1, NEDD8 activating enzyme; test: Inhibition of NAE (unknown origin) using Nedd-8 as substrate incubated for 60 mins in presence of ATP and PPi by pyrophosphate exchange assay; type: protein-complex assay
Method in brief: (§3)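 Pyrophosphate exchange assay of E1 activity at 1 mM ATP. Substrates were SUMO1 or SUMO2 for SAE, Ub for UAE and Nedd-8 for NAE.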

SUMO-activating enzyme [9] = target: T2, SUMO-activating enzyme; test: Inhibition of SAE (unknown origin) using SUMO1 as substrate incubated for 60 mins in presence of ATP and PPi by pyrophosphate exchange assay; type: protein-complex assay; method in brief: as §3
SUMO-activating enzyme [10] = target: T2, SUMO-activating enzyme; test: Inhibition of SAE (unknown origin) using SUMO2 as substrate incubated for 60 mins in presence of ATP and PPi by pyrophosphate exchange assay; type: protein-complex assay; method in brief: as §3
SUMO-activating enzyme [11] = target: T2, SUMO-activating enzyme; test: Inhibition of SAE in human HCT116 cells assessed as reduction in conjugation of SUMO proteins to UBC9 by Western blot analysis; type: cell-based, HCT-116; method in brief: as §2
[12] = Inhibition of UAE (unknown origin) using Ub as substrate incubated for 60 mins in presence of ATP and PPi by pyrophosphate exchange assay; set-up: species or system Homo sapiens; method in brief: as §3

T2 sequence (Q9UBE0 whole entry): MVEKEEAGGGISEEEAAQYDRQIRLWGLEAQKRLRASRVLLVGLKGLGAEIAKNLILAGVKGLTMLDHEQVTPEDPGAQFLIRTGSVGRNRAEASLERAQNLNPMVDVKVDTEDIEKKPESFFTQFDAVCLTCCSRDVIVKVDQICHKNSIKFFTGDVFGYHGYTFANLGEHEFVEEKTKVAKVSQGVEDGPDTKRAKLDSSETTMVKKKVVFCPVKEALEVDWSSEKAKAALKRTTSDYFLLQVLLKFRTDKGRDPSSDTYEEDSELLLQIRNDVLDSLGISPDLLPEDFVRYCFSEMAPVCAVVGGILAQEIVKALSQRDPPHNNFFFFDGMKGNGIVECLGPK
T2 sequence (Q9UBT2 whole entry): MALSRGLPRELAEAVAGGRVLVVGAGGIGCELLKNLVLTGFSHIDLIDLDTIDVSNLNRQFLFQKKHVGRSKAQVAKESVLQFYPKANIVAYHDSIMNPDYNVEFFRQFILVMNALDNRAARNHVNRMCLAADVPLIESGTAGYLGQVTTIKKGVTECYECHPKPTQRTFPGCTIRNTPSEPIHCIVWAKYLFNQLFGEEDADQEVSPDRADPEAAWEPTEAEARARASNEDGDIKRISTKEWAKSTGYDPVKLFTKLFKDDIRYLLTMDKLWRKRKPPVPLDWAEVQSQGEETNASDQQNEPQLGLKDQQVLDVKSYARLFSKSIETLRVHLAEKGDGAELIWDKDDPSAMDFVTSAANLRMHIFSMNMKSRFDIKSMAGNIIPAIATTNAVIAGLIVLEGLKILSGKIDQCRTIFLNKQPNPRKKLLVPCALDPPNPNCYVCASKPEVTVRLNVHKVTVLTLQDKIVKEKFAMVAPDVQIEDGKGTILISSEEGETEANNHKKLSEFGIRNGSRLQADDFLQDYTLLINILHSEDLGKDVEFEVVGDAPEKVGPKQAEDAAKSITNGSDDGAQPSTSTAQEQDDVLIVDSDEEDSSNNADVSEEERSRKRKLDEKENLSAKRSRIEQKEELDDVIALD

Row | IC50 (NEDD8 activating enzyme [1]) | IC50 [4] | IC50 (NEDD8 activating enzyme [7]) | IC50 (NEDD8 activating enzyme [8]) | IC50 [12] | SMILES | IC50 (SUMO-activating enzyme [2]) | IC50 (SUMO-activating enzyme [3]) | IC50 (SUMO-activating enzyme [5]) | IC50 (SUMO-activating enzyme [6]) | IC50 (SUMO-activating enzyme [9]) | IC50 (SUMO-activating enzyme [10]) | IC50 (SUMO-activating enzyme [11])
1 | 102 nM | > 1000 nM | – | – | – | Cc1sc(C(=O)c2cncnc2N[C@@H]2C[C@H](COS(N)(=O)=O)[C@@H](O)C2)cc1C1OCCc2ccccc21 (some centres undefined) | 14 nM | 0.3 nM | 6 nM | 4 nM | – | – | –
2 | 32 nM | > 1000 nM | – | – | – | Cc1sc(C(=O)c2cncnc2N[C@@H]2C[C@H](COS(N)(=O)=O)[C@@H](O)C2)cc1Cc1cccc(Cl)c1 | 403 nM | 1.2 nM | 19 nM | 66 nM | – | – | –
3 | 861 nM | > 1000 nM | – | – | – | NC(c1cccc(Cl)c1)c1cc(C(=O)c2cncnc2N[C@@H]2C[C@H](COS(N)(=O)=O)[C@@H](O)C2)sc1Cl (some centres undefined) | 39 nM | 0.4 nM | 10 nM | 17 nM | – | – | –
4 | > 1000 nM | > 1000 nM | – | – | – | NS(=O)(=O)OC[C@H]1C[C@@H](Nc2ncncc2C(=O)c2cc(C3NCCc4ccc(Cl)cc43)cs2)C[C@@H]1O (some centres undefined) | 142 nM | 0.8 nM | 27 nM | 167 nM | – | – | –
5 | 450 nM | > 1000 nM | – | – | – | NS(=O)(=O)OC[C@H]1C[C@@H](Nc2ncncc2C(=O)c2cc(C3OCCc4ccc(Cl)cc43)cs2)C[C@@H]1O (some centres undefined) | 22 nM | 0.5 nM | 8 nM | 7 nM | – | – | –
6 | > 1000 nM | > 1000 nM | – | – | – | NS(=O)(=O)OC[C@H]1C[C@@H](Nc2ncncc2C(=O)c2cc(C3OCCc4ccc(Cl)cc43)c(Cl)s2)C[C@@H]1O (some centres undefined) | 14 nM | 1 nM | 8 nM | 10 nM | – | – | –
7 | > 1000 nM | > 1000 nM | – | – | – | NS(=O)(=O)OC[C@H]1C[C@@H](Nc2ncncc2C(=O)c2cc(C3NCCc4ccc(Cl)cc43)c(Cl)s2)C[C@@H]1O (some centres undefined) | 17 nM | 0.4 nM | 7 nM | 9 nM | – | – | –

Further lines, the molecule ahead of its results:

Row | SMILES | IC50 (NEDD8 activating enzyme [1]) | IC50 [4] | IC50 (NEDD8 activating enzyme [7]) | IC50 (NEDD8 activating enzyme [8]) | IC50 [12] | IC50 (SUMO-activating enzyme [2]) | IC50 (SUMO-activating enzyme [3]) | IC50 (SUMO-activating enzyme [5]) | IC50 (SUMO-activating enzyme [6]) | IC50 (SUMO-activating enzyme [9]) | IC50 (SUMO-activating enzyme [10]) | IC50 (SUMO-activating enzyme [11])
8 | NS(=O)(=O)OC[C@H]1C[C@@H](Nc2ncncc2C(=O)c2ccn(Cc3ccccc3)n2)C[C@@H]1O | 190 nM | > 1000 nM | > 5000 nM | 2600 nM | > 1000 nM | – | 2 nM | 71 nM | – | 11 nM | 69 nM | 13 nM
9 | Cc1sc(C(=O)c2cncnc2N[C@@H]2C[C@H](COS(N)(=O)=O)[C@@H](O)C2)cc1C1OCCc2cccnc21 (some centres undefined) | 507 nM | > 1000 nM | – | – | – | 64 nM | 0.2 nM | – | 19 nM | – | – | –
10 | NS(=O)(=O)OC[C@H]1C[C@@H](Nc2ncncc2C(=O)c2cc([C@@H]3OCCc4ccccc43)cs2)C[C@@H]1O | 198 nM | > 1000 nM | – | – | – | 39 nM | 0.4 nM | 4 nM | 5 nM | – | – | –
11 | NS(=O)(=O)OC[C@H]1C[C@@H](Nc2ncncc2C(=O)c2cc(C(O)c3cccc(Cl)c3)cs2)C[C@@H]1O (stereo in doubt; 31) | 216 nM | – | – | – | – | 955 nM | 0.2 nM | 55 nM | 43 nM | – | – | –
12 | Cc1sc(C(=O)c2cncnc2N[C@@H]2C[C@H](COS(N)(=O)=O)[C@@H](O)C2)cc1C(N)c1cccc(Cl)c1 (some centres undefined) | 235 nM | > 1000 nM | – | – | – | 38 nM | 0.2 nM | 16 nM | 19 nM | – | – | –
